Activity calls are given as the source filed them. The calls are words filed in the database; no cut-off is given here.
What was measured:
Homo sapiens [1] = species on record: Homo sapiens; experiment: Binding affinity to recombinant FTase (unknown origin) assessed as change in melting temperature at 20 uM by TdF assay
[2] = tested on: Human immunodeficiency virus 1; experiment: Potentiation of vorinostat-induced reactivation of latent HIV-1 infected in human Jurkat 2C4 cells assessed as increase in HIV-1 transcription incubated for 24 hrs in presence of vorinostat by Steady-Glo luciferase reporter gene assay; type: functional, organism-based; conditions: Human immunodeficiency virus 1, 2C4, 24 h
[3] = biological target: T1, Protein farnesyltransferase/geranylgeranyltransferase type-1 subunit alpha (Homo sapiens, UniProt P49354); experiment: Displacement of (4-((1-neopentyl-1H-benzo[d]imidazol-2-yl)methyl)piperazin-1-yl)(1,3,5-trimethyl-1H-pyrazol-4-yl)methanone from FNTA in vorinostat-stimulated human Jurkat 2C4 cells infected with latent HIV-1 by pull-down experiment based competitive binding assay
Method in brief: (§1)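 Affinity matrix made by immobilizing the aminoethyl-linked probe on Sepharose beads at 5.8, 3 and 1.4 mM; beads exposed to lysates of Jurkat 2C4 cells pretreated with vorinostat (250 nM); bound proteins pulled down, with free compound competing for binding.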

[4] = biological target: T2, Protein farnesyltransferase subunit beta (Homo sapiens, UniProt P49356); experiment: Displacement of (4-((1-neopentyl-1H-benzo[d]imidazol-2-yl)methyl)piperazin-1-yl)(1,3,5-trimethyl-1H-pyrazol-4-yl)methanone from FNTB in vorinostat-stimulated human Jurkat 2C4 cells infected with latent HIV-1 by pull-down experiment based competitive binding assay; type: tissue-based; method in brief: as §1
T2 sequence (P49356 whole entry): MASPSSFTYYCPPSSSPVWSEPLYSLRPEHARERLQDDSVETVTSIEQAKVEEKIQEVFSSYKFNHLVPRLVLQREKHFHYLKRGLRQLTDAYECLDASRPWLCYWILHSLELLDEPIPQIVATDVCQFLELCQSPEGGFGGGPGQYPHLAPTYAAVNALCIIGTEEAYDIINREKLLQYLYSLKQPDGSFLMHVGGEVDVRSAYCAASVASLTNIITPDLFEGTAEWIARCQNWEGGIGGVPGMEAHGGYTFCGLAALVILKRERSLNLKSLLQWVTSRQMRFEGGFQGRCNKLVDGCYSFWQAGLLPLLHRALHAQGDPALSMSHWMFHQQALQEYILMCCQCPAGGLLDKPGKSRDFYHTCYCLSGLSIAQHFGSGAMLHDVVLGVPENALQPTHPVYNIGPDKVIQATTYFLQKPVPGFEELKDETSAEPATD

[5] = Inhibition of recombinant rat FTase expressed in Escherichia coli using 3H-FPP and biotinylated-DESGPGCMSCKCVLS peptide as substrates incubated for 30 mins in presence of 5 mM ATP by scintillation proximity assay
Method in brief: (§2)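 Cell-free FTase inhibition assay, standard protocol; anion-dependent variants repeated with added anion (dimethylallyl diphosphate at increasing concentrations, or other anions) beyond the standard-protocol level.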

[6] = Inhibition of recombinant rat FTase expressed in Escherichia coli using 3H-FPP and biotinylated-DESGPGCMSCKCVLS peptide as substrates incubated for 30 mins in presence of 5 mM pyrophosphate by scintillation proximity assay; method in brief: as §2
[7] = tested on: Human immunodeficiency virus 1; experiment: Reactivation of latent HIV-1 infected in human Jurkat 2C4 cells assessed as increase in HIV-1 transcription incubated for 24 hrs by Steady-Glo luciferase reporter gene assay; type: functional, organism-based; conditions: for EC50: Human immunodeficiency virus 1, 2C4, 24 h
Method in brief: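 Jurkat 2C4 latent HIV reporter line (minimal provirus, Tat H12L, LTR-driven luciferase); latency reversal measured as increase in luciferase luminescence in cell lysates.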

[8] = biological target: T3, NmrA-like family domain-containing protein 1 (Homo sapiens, UniProt Q9HBL8); experiment: Displacement of (4-((1-neopentyl-1H-benzo[d]imidazol-2-yl)methyl)piperazin-1-yl)(1,3,5-trimethyl-1H-pyrazol-4-yl)methanone from NMRAL1 in vorinostat-stimulated human Jurkat 2C4 cells infected with latent HIV-1 by pull-down experiment based competitive binding assay; type: tissue-based; method in brief: as §1
T3 sequence (Q9HBL8 whole entry, the tested form may be a part): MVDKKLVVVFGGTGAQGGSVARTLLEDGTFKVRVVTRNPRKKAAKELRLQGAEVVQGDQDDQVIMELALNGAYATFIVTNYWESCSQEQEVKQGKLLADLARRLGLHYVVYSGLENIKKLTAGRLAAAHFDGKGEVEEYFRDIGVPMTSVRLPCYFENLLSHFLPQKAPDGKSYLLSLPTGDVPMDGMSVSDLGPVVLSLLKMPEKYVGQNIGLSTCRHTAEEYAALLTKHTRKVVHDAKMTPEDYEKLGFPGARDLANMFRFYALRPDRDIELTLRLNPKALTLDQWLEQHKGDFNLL

[9] = biological target: T4, Mitochondrial inner membrane m-AAA protease component AFG3L2 (Homo sapiens, UniProt Q9Y4W6); experiment: Displacement of (4-((1-neopentyl-1H-benzo[d]imidazol-2-yl)methyl)piperazin-1-yl)(1,3,5-trimethyl-1H-pyrazol-4-yl)methanone from AFG3L2 in vorinostat-stimulated human Jurkat 2C4 cells infected with latent HIV-1 by pull-down experiment based competitive binding assay; type: tissue-based; method in brief: as §1
T4 sequence (Q9Y4W6 whole entry): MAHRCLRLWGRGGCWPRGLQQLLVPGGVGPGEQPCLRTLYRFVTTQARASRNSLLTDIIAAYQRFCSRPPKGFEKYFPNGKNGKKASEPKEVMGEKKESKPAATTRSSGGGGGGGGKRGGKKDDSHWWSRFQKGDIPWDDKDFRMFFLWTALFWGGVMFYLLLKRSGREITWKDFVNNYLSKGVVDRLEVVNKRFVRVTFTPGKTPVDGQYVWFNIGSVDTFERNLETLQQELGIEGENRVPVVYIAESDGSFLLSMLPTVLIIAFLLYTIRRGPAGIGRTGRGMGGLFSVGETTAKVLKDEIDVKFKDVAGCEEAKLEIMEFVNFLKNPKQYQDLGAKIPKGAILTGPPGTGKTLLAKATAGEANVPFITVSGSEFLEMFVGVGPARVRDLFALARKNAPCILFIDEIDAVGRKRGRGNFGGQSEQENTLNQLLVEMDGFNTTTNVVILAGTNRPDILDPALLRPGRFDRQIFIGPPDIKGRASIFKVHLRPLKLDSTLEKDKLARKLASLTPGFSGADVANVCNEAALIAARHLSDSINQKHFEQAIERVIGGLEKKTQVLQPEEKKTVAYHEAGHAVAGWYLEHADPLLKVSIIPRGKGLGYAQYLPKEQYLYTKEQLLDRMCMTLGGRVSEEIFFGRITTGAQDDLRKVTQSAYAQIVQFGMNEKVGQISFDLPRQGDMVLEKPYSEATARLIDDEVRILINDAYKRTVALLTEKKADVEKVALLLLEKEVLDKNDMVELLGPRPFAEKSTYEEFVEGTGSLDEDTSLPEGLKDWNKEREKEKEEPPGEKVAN

[10] = Inhibition of recombinant rat FTase expressed in Escherichia coli using 3H-FPP and biotinylated-DESGPGCMSCKCVLS peptide as substrates incubated for 30 mins in presence of 5 mM phosphate by scintillation proximity assay; method in brief: as §2
[11] = Inhibition of rat recombinant FTase expressed in Escherichia coli using 3H-FPP and biotinylated-DESGPGCMSCKCVLS peptide as substrates incubated for 30 mins in presence of 5 mM thiosulfate by scintillation proximity assay; method in brief: as §2
[12] = biological target: T4, Mitochondrial inner membrane m-AAA protease component AFG3L2; experiment: Displacement of (1-(2-aminoethyl)-3,5-dimethyl-1H-pyrazol-4-yl)(4-((1-neopentyl-1H-benzo[d]imidazol-2-yl)methyl)piperazin-1-yl)methanone from AFG3L2 in vorinostat-stimulated human Jurkat 2C4 cells infected with latent HIV-1 by pull-down experiment based competitive binding assay; type: tissue-based; method in brief: as §1
[13] = Inhibition of recombinant rat FTase expressed in Escherichia coli using 3H-FPP and biotinylated-DESGPGCMSCKCVLS peptide as substrates incubated for 30 mins in presence of 2 mM DMA-PP by scintillation proximity assay; method in brief: as §2
[14] = Inhibition of recombinant rat FTase expressed in Escherichia coli using 3H-FPP and biotinylated-DESGPGCMSCKCVLS peptide as substrates incubated for 30 mins in presence of 1 mM DMA-PP by scintillation proximity assay; method in brief: as §2
[15] = biological target: T2, Protein farnesyltransferase subunit beta; experiment: Displacement of (1-(2-aminoethyl)-3,5-dimethyl-1H-pyrazol-4-yl)(4-((1-neopentyl-1H-benzo[d]imidazol-2-yl)methyl)piperazin-1-yl)methanone from FNTB in vorinostat-stimulated human Jurkat 2C4 cells infected with latent HIV-1 by pull-down experiment based competitive binding assay
[16] = tested on: Human immunodeficiency virus 1; experiment: Potentiation of vorinostat-induced reactivation of latent HIV-1 infected in human Jurkat 2C4 cells assessed as increase in HIV-1 transcription incubated for 24 hrs in presence of vorinostat by Steady-Glo luciferase reporter gene assay relative to control; type: functional
Homo sapiens [17] = species on record: Homo sapiens; experiment: Binding affinity to recombinant FTase (unknown origin) assessed as melting temperature at 20 uM by TdF assay (reference value: 46.2 +/- 0.2 degreeC)
[18] = biological target: T1, Protein farnesyltransferase/geranylgeranyltransferase type-1 subunit alpha; experiment: Displacement of (1-(2-aminoethyl)-3,5-dimethyl-1H-pyrazol-4-yl)(4-((1-neopentyl-1H-benzo[d]imidazol-2-yl)methyl)piperazin-1-yl)methanone from FNTA in vorinostat-stimulated human Jurkat 2C4 cells infected with latent HIV-1 by pull-down experiment based competitive binding assay
[19] = Inhibition of recombinant rat FTase expressed in Escherichia coli using 3H-FPP and biotinylated-DESGPGCMSCKCVLS peptide as substrates incubated for 30 mins by scintillation proximity assay; method in brief: as §2
[20] = biological target: T3, NmrA-like family domain-containing protein 1; experiment: Displacement of (1-(2-aminoethyl)-3,5-dimethyl-1H-pyrazol-4-yl)(4-((1-neopentyl-1H-benzo[d]imidazol-2-yl)methyl)piperazin-1-yl)methanone from NMRAL1 in vorinostat-stimulated human Jurkat 2C4 cells infected with latent HIV-1 by pull-down experiment based competitive binding assay; type: tissue-based; method in brief: as §1
[21] = Inhibition of recombinant rat FTase expressed in Escherichia coli using 3H-FPP and biotinylated-DESGPGCMSCKCVLS peptide as substrates incubated for 30 mins in presence of 5 mM DMA-PP by scintillation proximity assay; method in brief: as §2

ΔTm (Homo sapiens [1]) [°C]	EC50 [2] [nM]	IC50 [5] [nM]	IC50 [6] [nM]	EC50 [7] [nM]	IC50 [10] [nM]	IC50 [11] [nM]	IC50 [13] [nM]	IC50 [14] [nM]	IC50 [19] [nM]	IC50 [21] [nM]	Compound	Activity [16] [%]	further results
2	> 8000	> 40000	> 40000	> 8000	> 40000	> 40000					CCn1c(CN2CCN(C(=O)c3c(C)nn(C)c3C)CC2)nc2ccccc21		inhibition [3]: inactive; inhibition [4]: inactive; inhibition [8]: inactive; inhibition [9]: inactive
4.2	340	250	2500	> 8000	1300	2100	900	1000	≥ 20000	500	Cc1nn(C)c(C)c1C(=O)N1CCN(Cc2nc3ccccc3n2CC(C)(C)C)CC1	100	Kd [12]: 19000 nM; Kd [15]: 475 nM; Tm (Homo sapiens [17]): 50.4 °C; Kd [18]: 340 nM; Kd [20]: 19000 nM
	170	50	70		70	50	100	40	50	70	N#Cc1ccc(Cn2cncc2CN2CCN(c3cccc(Cl)c3)C(=O)C2)cc1 [L-778123 FREE BASE]	100	Activity [7]: Active
	1100			> 8000							CC(=O)NCCn1nc(C)c(C(=O)N2CCN(Cc3nc4ccccc4n3CC(C)(C)C)CC2)c1C		

From ChEMBL document CHEMBL4715904, “Discovery of an Anion-Dependent Farnesyltransferase Inhibitor from a Phenotypic Screen” (ACS Med Chem Lett, 2021)
